Test results: ChEMBL document CHEMBL4837261, “Optimization of TopoIV Potency, ADMET Properties, and hERG Inhibition of 5-Amino-1,3-dioxane-Linked Novel Bacterial Topoisomerase Inhibitors: Identification of a Lead with In Vivo Efficacy against MRSA” (J Med Chem, 2021)
Values after ≈ are worked out from the molar mass of the structure shown.

What was measured:
[1] = system: Staphylococcus aureus; experiment: Antibacterial activity against cystic fibrosis isolate Staphylococcus aureus by CLSI method; type: functional
[2] = Growth inhibition of human K/VP.5 cells incubated for 48 hrs by NBTI cell counting analysis; type: functional; settings: K562, 48 h
[3] = molecular target: DNA gyrase (Staphylococcus aureus, UniProt P0A0K8+P20831); experiment: Inhibition of Staphylococcus aureus Gyrase supercoiling activity assessed as reduction in supercoiling pBR322 DNA by measuring relaxation by bromophenol blue staining based TAE gel method; type: protein-complex assay
[4] = system: Staphylococcus aureus; experiment: Antibacterial activity against Staphylococcus aureus 3527 by CLSI method; type: functional
[5] = system: Staphylococcus aureus; experiment: Antibacterial activity against Staphylococcus aureus ATCC 29213 by CLSI method; type: functional
[6] = molecular target: DNA gyrase (Staphylococcus aureus, UniProt P0A0K8+P20831, D83N); experiment: Inhibition of Staphylococcus aureus DNA Gyrase D83N mutant assessed as reduction in supercoiling pBR322 DNA by measuring relaxation by bromophenol blue staining based TAE gel method
[7] = system: Staphylococcus aureus; experiment: Antibacterial activity against Staphylococcus aureus harbouring GyrA D83N mutant by CLSI method; type: functional
[8] = molecular target: Topoisomerase IV (Staphylococcus aureus, UniProt P0C1S7+P0C1U9); experiment: Inhibition of Staphylococcus aureus topoisomerase IV decatenation activity using kDNA as substrate by ethidium bromide/bromophenol blue staining based agarose gel electrophoresis analysis; type: protein-complex assay
[9] = system: Staphylococcus aureus; experiment: Antibacterial activity against methicillin-resistant Staphylococcus aureus USA300 by CLSI method; type: functional
[10] = system: Staphylococcus aureus; experiment: Selectivity index, ratio of IC50 for inhibition of Staphylococcus aureus topoisomerase IV decatenation activity to IC50 for inhibition of Staphylococcus aureus DNA gyrase supercoiling activity
Procedure, shortened: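 Both IC50s were measured in gel-based assays with S. aureus enzymes: supercoiling inhibition for DNA gyrase and decatenation inhibition for TopoIV. The ratio is TopoIV IC50 divided by gyrase IC50.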

[11] = system: Staphylococcus aureus; experiment: Selectivity ratio of IC50 for inhibition of Staphylococcus aureus Gyrase D83N mutant to IC50 for inhibition of Staphylococcus aureus Gyrase
Procedure, shortened: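 Ratio of two IC50s: the IC50 from the D83N mutant gyrase supercoiling assay (commercial kit) divided by the IC50 from the gel-based wild-type S. aureus gyrase supercoiling assay.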

[12] = system: Streptococcus pneumoniae; experiment: Antibacterial activity against Streptococcus pneumoniae by CLSI method; type: functional
[13] = system: Enterococcus sp.; experiment: Antibacterial activity against Enterococcus sp. by CLSI method; type: functional
[14] = system: Staphylococcus aureus; experiment: Antibacterial activity against Staphylococcus aureus by CLSI method; type: functional
Procedure, shortened: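 MICs were determined by broth microdilution per CLSI guidelines, in triplicate at minimum. Strains were S. aureus ATCC 29213, MRSA USA300 and a cystic fibrosis respiratory isolate, and ranges are given where seen.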

[15] = system: Acinetobacter baumannii; experiment: Antibacterial activity against Acinetobacter baumannii by CLSI method; type: functional

COc1ccc2ncc(F)c(C[C@H](O)[C@H]3OC[C@H](NCc4cc5c(cn4)OCCC5)CO3)c2n1
MIC [1]: 0.5 µg/mL (≈ 1.06 µM) | IC50 [2]: 80.5 µM | IC50 [3]: 0.14 µM | MIC [4]: 0.5 µg/mL (≈ 1.06 µM) | MIC [5]: 0.125 µg/mL (≈ 0.266 µM) | IC50 [6]: 13 µM | MIC [7]: 8 µg/mL (≈ 17 µM) | IC50 [8]: 1.3 µM

COc1ccc2ncc(F)c(C(O)C[C@H]3OC[C@H](NCc4cc5c(cn4)OCCO5)CO3)c2n1 (mixture of isomers)
MIC [9]: 1 µg/mL (≈ 2.12 µM) | IC50 [2]: 232 µM | IC50 [3]: 0.16 µM | MIC [4]: 1 µg/mL (≈ 2.12 µM) | MIC [5]: 0.5 µg/mL (≈ 1.06 µM) | MIC [7]: 16 µg/mL (≈ 33.9 µM) | IC50 [8]: 8.8 µM

COc1ccc2ncc(F)c(C(O)C[C@H]3OC[C@H](NCc4cc5c(cn4)OCCO5)CO3)c2c1 (mixture of isomers)
MIC [9]: 1 µg/mL (≈ 2.12 µM) | MIC [1]: 0.5 µg/mL (≈ 1.06 µM) | IC50 [2]: > 100 µM | MIC [4]: 1 µg/mL (≈ 2.12 µM) | MIC [5]: 0.5 µg/mL (≈ 1.06 µM) | MIC [7]: 16 µg/mL (≈ 33.9 µM) | IC50 [8]: 14 µM

COc1ccc2ncc(F)c(C[C@H](O)[C@H]3OC[C@H](NCc4cc5c(cn4)OCO5)CO3)c2n1
MIC [9]: 1 µg/mL (≈ 2.18 µM) | MIC [1]: 0.5 µg/mL (≈ 1.09 µM) | IC50 [3]: 0.85 µM | MIC [4]: 1 µg/mL (≈ 2.18 µM) | MIC [5]: 0.5 µg/mL (≈ 1.09 µM) | Ratio IC50 [10]: 22 | IC50 [6]: 73 µM | MIC [7]: > 8 µg/mL | IC50 [8]: 18 µM | Ratio IC50 [11]: 86

COc1ccc2ncc(=O)n(CC(O)[C@H]3OC[C@H](NCc4ccc5c(c4)OCCO5)CO3)c2c1 (mixture of isomers)
MIC [9]: 0.5 µg/mL (≈ 1.06 µM) | MIC [1]: 0.25 µg/mL (≈ 0.532 µM) | IC50 [2]: 71.1 µM | IC50 [3]: 0.019 µM | MIC [4]: 0.5 µg/mL (≈ 1.06 µM) | MIC [5]: 0.125 µg/mL (≈ 0.266 µM) | MIC [7]: 8 µg/mL (≈ 17 µM) | IC50 [8]: 4 µM

COc1ccc2ncc(F)c(C[C@H](O)[C@H]3OC[C@H](NCc4cc5c(nn4)OCCO5)CO3)c2n1
MIC [9]: 0.25 µg/mL (≈ 0.528 µM) | MIC [1]: 0.25 µg/mL (≈ 0.528 µM) | IC50 [2]: > 200 µM | IC50 [3]: 32 µM | MIC [4]: 0.25 µg/mL (≈ 0.528 µM) | MIC [5]: 0.125 µg/mL (≈ 0.264 µM) | IC50 [6]: 47 µM | MIC [7]: 2 µg/mL (≈ 4.22 µM) | IC50 [8]: 4.8 µM

COc1ccc2ncc(F)c(C[C@H](O)[C@H]3OC[C@H](NCc4ccc(Cl)c(Cl)c4)CO3)c2n1
MIC [9]: 0.125 µg/mL (≈ 0.259 µM) | MIC [1]: 0.125 µg/mL (≈ 0.259 µM) | IC50 [2]: 22.2 µM | IC50 [3]: 0.16 µM | MIC [4]: 0.125 µg/mL (≈ 0.259 µM) | MIC [5]: ≤ 0.25 µg/mL | MIC50 [12]: 4 µg/mL (≈ 8.29 µM) | IC50 [6]: 5.5 µM | MIC [7]: 4 µg/mL (≈ 8.29 µM) | MIC50 [13]: 0.06 µg/mL (≈ 0.124 µM) | IC50 [8]: 1.1 µM | MIC50 [14]: 0.06 µg/mL (≈ 0.124 µM) | MIC50 [15]: > 64 µg/mL

COc1ccc2ncc(F)c(C[C@H](O)[C@H]3OC[C@H](NCc4ccc(Cl)c(Cl)c4)CO3)c2c1
MIC [9]: 0.25 µg/mL (≈ 0.519 µM) | MIC [1]: 0.5 µg/mL (≈ 1.04 µM) | IC50 [3]: 0.056 µM | MIC [4]: 0.25 µg/mL (≈ 0.519 µM) | MIC [5]: 0.125 µg/mL (≈ 0.26 µM) | Ratio IC50 [10]: 24 | MIC [7]: 4 µg/mL (≈ 8.31 µM) | IC50 [8]: 1.3 µM

COc1ccc2ncc(F)c(C[C@H](O)[C@H]3OC[C@H](NCc4cc5c(cn4)OCCO5)CO3)c2c1
MIC [9]: 0.5 µg/mL (≈ 1.06 µM) | MIC [1]: 0.5 µg/mL (≈ 1.06 µM) | IC50 [3]: 0.042 µM | MIC [4]: 0.5 µg/mL (≈ 1.06 µM) | MIC [5]: 0.25 µg/mL (≈ 0.53 µM) | Ratio IC50 [10]: 136 | MIC50 [12]: 2 µg/mL (≈ 4.24 µM) | MIC [7]: > 8 µg/mL | MIC50 [13]: 0.12 µg/mL (≈ 0.255 µM) | IC50 [8]: 5.7 µM | MIC50 [14]: 0.25 µg/mL (≈ 0.53 µM) | MIC50 [15]: 64 µg/mL (≈ 136 µM)

COc1ccc2ccc(F)c(C[C@H](O)[C@H]3OC[C@H](NCc4ccc(Cl)c(Cl)c4)CO3)c2n1
MIC [9]: 0.5 µg/mL (≈ 1.04 µM) | MIC [1]: 0.25 µg/mL (≈ 0.519 µM) | IC50 [3]: 0.043 µM | MIC [4]: 0.25 µg/mL (≈ 0.519 µM) | MIC [5]: 0.25 µg/mL (≈ 0.519 µM) | Ratio IC50 [10]: 54 | MIC [7]: 4 µg/mL (≈ 8.31 µM) | IC50 [8]: 2.3 µM

COc1ccc2ccc(F)c(C[C@H](O)[C@H]3OC[C@H](NCc4cc5c(cn4)OCCO5)CO3)c2n1
MIC [9]: 0.25 µg/mL (≈ 0.53 µM) | MIC [1]: 0.125 µg/mL (≈ 0.265 µM) | IC50 [3]: 0.013 µM | MIC [4]: 0.125 µg/mL (≈ 0.265 µM) | MIC [5]: 0.125 µg/mL (≈ 0.265 µM) | Ratio IC50 [10]: 67 | MIC [7]: 2 µg/mL (≈ 4.24 µM) | IC50 [8]: 0.87 µM

COc1ccc2ccc(F)c(C[C@H](O)[C@H]3OC[C@H](NCc4ccc5c(n4)NC(=O)CO5)CO3)c2n1
MIC [9]: 0.25 µg/mL (≈ 0.516 µM) | MIC [1]: 0.5 µg/mL (≈ 1.03 µM) | IC50 [2]: > 50 µM | IC50 [3]: 0.095 µM | MIC [4]: 0.25 µg/mL (≈ 0.516 µM) | MIC [5]: 0.25 µg/mL (≈ 0.516 µM) | IC50 [6]: 69 µM | MIC [7]: 2 µg/mL (≈ 4.13 µM) | IC50 [8]: 0.99 µM

COc1ccc2ncc(F)c(C[C@H](O)[C@H]3OC[C@H](NCc4ccc(C)cc4)CO3)c2c1
MIC [9]: 0.5 µg/mL (≈ 1.17 µM) | MIC [1]: 0.25 µg/mL (≈ 0.586 µM) | IC50 [3]: 0.014 µM | MIC [4]: 0.5 µg/mL (≈ 1.17 µM) | MIC [5]: 0.25 µg/mL (≈ 0.586 µM) | Ratio IC50 [10]: 294 | MIC [7]: 8 µg/mL (≈ 18.8 µM) | IC50 [8]: 4.1 µM
